Experimental findings from ChEMBL document CHEMBL2157980, “Discovery of SCH 900229, a Potent Presenilin 1 Selective γ-Secretase Inhibitor for the Treatment of Alzheimer's Disease” (ACS Med Chem Lett, 2012) are described below.

Assay [1] deals with T1, Presenilin-1 (Homo sapiens, UniProt P49768). Kind of assay: Inhibition of PS1 gamma-secretase assessed as reduction of amyloid beta-40 production by membrane based assay. Summed up: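 Aβ40 production was measured in a membrane-based assay. IC50 was the average of at least two measurements, with standard deviation 20%.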
Another assay concerns the target Presenilin-2 (Homo sapiens, UniProt P49810). Kind of assay: Inhibition of PS2 gamma-secretase expressed in HEK cells harboring Awe-Lon gene assessed as reduction of amyloid beta-42 production. The format is cell-based, HEK293.
The test system of assay [2] is Mus musculus. Kind of assay: Antialzheimer activity in B6C3F1 mouse assessed as reduction of amyloid beta-40 level in plasma at 30 mg/kg, po after 3 hrs. Set-up: scale not given: the % may be the effect or the level left. It is filed as functional. The procedure, abridged: (§1)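 B6C3F1 mice were dosed orally at 10 or 30 mg/kg. Aβ40 in plasma and cortex was measured 3 h after dosing and expressed as % change, with lowering shown as negative.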

A short description of assay [3]: Selectivity ratio of IC50 for PS2 gamma-secretase to IC50 for PS1 gamma-secretase. Summed up: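 Inhibitors were tested against reconstituted γ-secretase complexes containing PS1 or PS2. The result is expressed as the PS2/PS1 ratio of IC50 values.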
Assay [4] deals with Mus musculus. Kind of assay: Antialzheimer activity in B6C3F1 mouse assessed as reduction of amyloid beta-40 level in cortex at 30 mg/kg, po after 3 hrs. It is filed as functional. Set-up: scale not given: the % may be the effect or the level left. Summed up:
as §1

In assay [5] the target is T1, Presenilin-1. Kind of assay: Inhibition of PS1 gamma-secretase expressed in HEK cells harboring Awe-Lon gene assessed as reduction of amyloid beta-40 production. It is filed as cell-based, HEK293. The procedure, abridged:
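Cell-based Aβ40 production assay in HEK293 cells carrying APP Awe-Lon. IC50 was the average of at least two determinations, with standard deviation 20%.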

Assay [6] relates to Mus musculus. Kind of assay: Antialzheimer activity in transgenic CRND8 mouse assessed as decrease of amyloid beta-40 level in plasma at 30 mg/kg, po after 3 hrs. It is filed as functional. Also noted: scale not given: the % may be the effect or the level left. The procedure, abridged: (§2)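 CRND8 mice were dosed orally at 30 mg/kg. Aβ40 in plasma and cortex was measured 3 h post-dose and reported as % change, negative for lowering and positive for increase.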

In assay [7] the test system is Mus musculus. Kind of assay: Antialzheimer activity in transgenic CRND8 mouse assessed as decrease of amyloid beta-40 level in cortex at 30 mg/kg, po after 3 hrs. It is filed as functional. Also noted: scale not given: the % may be the effect or the level left. The procedure, abridged:
as §2

Chain of Presenilin-2 (P49810 1-297 limits assumed): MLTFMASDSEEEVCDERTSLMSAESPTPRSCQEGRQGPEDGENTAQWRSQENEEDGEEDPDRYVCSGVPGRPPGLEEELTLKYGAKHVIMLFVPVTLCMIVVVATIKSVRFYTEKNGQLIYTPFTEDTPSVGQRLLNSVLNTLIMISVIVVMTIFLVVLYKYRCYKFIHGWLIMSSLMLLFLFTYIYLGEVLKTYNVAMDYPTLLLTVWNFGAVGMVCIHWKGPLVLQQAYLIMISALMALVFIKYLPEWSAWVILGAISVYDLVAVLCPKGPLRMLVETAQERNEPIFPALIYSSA
Chain of Presenilin-2 (P49810 298-448 limits assumed): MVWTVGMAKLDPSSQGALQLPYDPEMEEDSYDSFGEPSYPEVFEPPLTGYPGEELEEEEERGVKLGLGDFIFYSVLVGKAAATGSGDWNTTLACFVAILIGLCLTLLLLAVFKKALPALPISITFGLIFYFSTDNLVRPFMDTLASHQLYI

Broadly, the IC50 is the concentration needed to halve the response being measured. As to `CS(=O)(=O)CC[C@H]1OCC[C@]2(S(=O)(=O)c3ccc(Cl)cc3)c3c(F)ccc(F)c3OC[C@H]12`, the IC50 on Presenilin-1 [1] was found to be 377 nM.

As to `CCS(=O)(=O)CC[C@@H]1OCC[C@@]2(S(=O)(=O)c3ccc(Cl)cc3)c3c(F)ccc(F)c3OC[C@@H]12`, the half-inhibitory concentration (IC50) is 2 nM on Presenilin-2, 3 nM at Presenilin-1 [1] and 5 nM at Presenilin-1 [5]. The figures for the Activity with Mus musculus [2] and in the assay with Mus musculus [4] were 60% and 79%, respectively. In addition, the Ratio IC50 in assay [3] turned out to be 26.

For `CC(C)S(=O)(=O)CC[C@@H]1OCC[C@@]2(S(=O)(=O)c3ccc(Cl)cc3)c3c(F)ccc(F)c3OC[C@@H]12` (racemic) [listing 1 of 2 here], the Activity is 20% with Mus musculus [6] and 57% in the assay with Mus musculus [7]. Moreover, the IC50 came out at 10 nM at Presenilin-2, 24 nM at Presenilin-1 [1] and 26 nM on Presenilin-1 [5].

On to `O=S(=O)(c1ccc(Cl)cc1)[C@]12CCO[C@H](CCO)[C@H]1COc1c(F)ccc(F)c12`, for which the concentration for half-maximal inhibition (IC50) at Presenilin-1 [1] came to 320 nM.

As to `CC(C)S(=O)(=O)CC[C@@H]1OCC[C@@]2(S(=O)(=O)c3ccc(Cl)cc3)c3c(F)ccc(F)c3OC[C@@H]12` (racemic) [listing 2 of 2 here], the Ratio IC50 in assay [3] was 6.
